ChEMBL document CHEMBL4725486, “Effects of C-Terminal B-Chain Modifications in a Relaxin 3 Agonist Analogue” (ACS Med Chem Lett, 2020)

What was measured:
Relaxin-3 receptor 2 = Relaxin-3 receptor 2 (Homo sapiens, UniProt Q8TDU9); assay: Agonist activity at RXFP4 (unknown origin) stably expressed in CHO cells co-transfected with pCRE assessed as inhibition of forskolin-induced cAMP accumulation measured after 6 hrs by beta-galactosidase reporter gene assay; assay type: functional, cell-based
Summary of the method: (§1)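 Cells were CHO lines expressing RXFP3 or RXFP4, which couple to Gi/o. Agonist action was read as inhibition of forskolin-stimulated cAMP in a reporter gene assay after 6 h stimulation. pEC50 values were pooled from 3–4 independent experiments.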

Relaxin-3 receptor 1 [1] = target: T1, Relaxin-3 receptor 1 (Homo sapiens, UniProt Q9NSD7); assay: Displacement of Eu-labeled H3B1-22R from RXFP3 (unknown origin) stably expressed in CHO-K1 cells by competition binding assay; assay type: cell-based
T1 sequence (Q9NSD7 whole entry): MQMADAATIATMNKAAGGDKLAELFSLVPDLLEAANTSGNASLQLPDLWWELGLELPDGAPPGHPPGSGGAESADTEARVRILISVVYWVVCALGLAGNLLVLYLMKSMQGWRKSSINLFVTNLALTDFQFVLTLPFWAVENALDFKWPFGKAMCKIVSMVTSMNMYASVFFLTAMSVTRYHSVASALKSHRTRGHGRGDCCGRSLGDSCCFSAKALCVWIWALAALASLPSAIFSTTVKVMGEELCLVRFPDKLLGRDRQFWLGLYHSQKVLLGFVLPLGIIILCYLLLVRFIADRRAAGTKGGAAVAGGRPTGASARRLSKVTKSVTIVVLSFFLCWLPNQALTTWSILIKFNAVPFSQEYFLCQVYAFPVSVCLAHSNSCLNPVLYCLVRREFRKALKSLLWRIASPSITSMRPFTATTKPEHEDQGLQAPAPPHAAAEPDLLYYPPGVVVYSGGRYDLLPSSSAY
Summary of the method: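 Competition binding used europium-labeled H3 B1-22R as the labeled ligand on CHO-RXFP3 cells, with peptides as competitors. pKi values were pooled from 3–4 independent experiments.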

Relaxin-3 receptor 1 [2] = target: T1, Relaxin-3 receptor 1; assay: Agonist activity at RXFP3 (unknown origin) stably expressed in CHO-K1 cells co-transfected with pCRE assessed as inhibition of forskolin-induced cAMP accumulation measured after 6 hrs by beta-galactosidase reporter gene assay; assay type: functional, cell-based; summary of the method: as §1

Relaxin-3 receptor 2, sequence (Q8TDU9 whole entry): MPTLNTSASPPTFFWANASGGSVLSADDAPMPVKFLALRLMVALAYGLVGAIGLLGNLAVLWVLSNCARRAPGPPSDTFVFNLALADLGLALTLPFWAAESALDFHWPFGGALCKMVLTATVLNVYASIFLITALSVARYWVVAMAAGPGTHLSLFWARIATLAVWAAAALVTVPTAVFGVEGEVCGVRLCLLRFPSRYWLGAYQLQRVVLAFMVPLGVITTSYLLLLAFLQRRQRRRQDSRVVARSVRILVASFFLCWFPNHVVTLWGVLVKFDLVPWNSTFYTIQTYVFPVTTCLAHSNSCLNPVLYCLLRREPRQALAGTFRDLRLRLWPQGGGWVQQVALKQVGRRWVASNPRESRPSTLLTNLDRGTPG

For `CC[C@H](C)[C@@H]1NC(=O)[C@H](CCC(=O)O)NC(=O)[C@H](CO)NC(=O)[C@H](CCCCN)NC(=O)[C@H](CO)NC(=O)[C@H](C)NC(=O)CNC(=O)[C@H](Cc2c[nH]c3ccccc23)NC(=O)[C@H](CCCCN)NC(=O)[C@@H](N)CSSC[C@@H](C(=O)NCC(=O)NCC(=O)N[C@@H](CO)C(=O)N[C@@H](CCCNC(=N)N)C(=O)N[C@@H](Cc2c[nH]c3ccccc23)C(=O)O)NC(=O)[C@H]([C@@H](C)O)NC(=O)[C@H](Cc2ccccc2)NC(=O)[C@H]([C@@H](C)CC)NC(=O)[C@H](C(C)C)NC(=O)[C@H](CCCNC(=N)N)NC(=O)[C@H]([C@@H](C)CC)NC(=O)[C@H](Cc2ccccc2)NC(=O)[C@H](CCC(=O)O)NC(=O)[C@H](CCCNC(=N)N)NC(=O)CNC(=O)[C@@H](NC(=O)[C@H](CC(C)C)NC(=O)[C@H](CCCNC(=N)N)NC(=O)[C@@H](NC(=O)CNC(=O)[C@H](Cc2ccc(O)cc2)NC(=O)[C@@H]2CCCN2C(=O)[C@H](C)NC(=O)[C@H](C)NC(=O)[C@H](CCCNC(=N)N)N[C@@H](Cc2c[nH]c3ccccc23)C(=O)O)C(C)C)CSSC[C@@H](C(=O)O)NC(=O)[C@H](CC(C)C)NC(=O)[C@H](CO)NC(=O)[C@H](CO)NC1=O`, the EC50 (Relaxin-3 receptor 2) was 6.92 nM, the Ki (Relaxin-3 receptor 1 [1]) was 45.7 nM and the EC50 (Relaxin-3 receptor 1 [2]) was 6.17 nM.
In the case of `CC[C@H](C)[C@@H]1NC(=O)[C@H](CCC(=O)O)NC(=O)[C@H](CO)NC(=O)[C@H](CCCCN)NC(=O)[C@H](CO)NC(=O)[C@H](C)NC(=O)CNC(=O)[C@H](Cc2c[nH]c3ccccc23)NC(=O)[C@H](CCCCN)NC(=O)[C@@H](N)CSSC[C@@H](C(=O)NCC(=O)NCC(=O)N[C@@H](CO)C(=O)N[C@@H](CCCNC(=N)N)C(=O)N[C@@H](Cc2c[nH]c3ccccc23)C(=O)O)NC(=O)[C@H]([C@@H](C)O)NC(=O)[C@H](Cc2ccccc2)NC(=O)[C@H]([C@@H](C)CC)NC(=O)[C@H](C(C)C)NC(=O)[C@H](CCCNC(=N)N)NC(=O)[C@H]([C@@H](C)CC)NC(=O)[C@H](Cc2ccccc2)NC(=O)[C@H](CCC(=O)O)NC(=O)[C@H](CCCNC(=N)N)NC(=O)CNC(=O)[C@@H](NC(=O)[C@H](CC(C)C)NC(=O)[C@H](CCCNC(=N)N)NC(=O)[C@@H](NC(=O)CNC(=O)[C@H](Cc2ccc(O)cc2)NC(=O)[C@@H]2CCCN2C(=O)[C@H](C)NC(=O)[C@H](C)NC(=O)[C@H](CCCNC(=N)N)N[C@H](COC(N)=O)Cc2c[nH]c3ccccc23)C(C)C)CSSC[C@@H](C(=O)O)NC(=O)[C@H](CC(C)C)NC(=O)[C@H](CO)NC(=O)[C@H](CO)NC1=O`, the EC50 (Relaxin-3 receptor 2) is reported as 19.5 nM, the Ki (Relaxin-3 receptor 1 [1]) is reported as 110 nM and the EC50 (Relaxin-3 receptor 1 [2]) is reported as 6.17 nM.
In the case of `CC[C@H](C)[C@@H]1NC(=O)[C@H](CCC(=O)O)NC(=O)[C@H](CO)NC(=O)[C@H](CCCCN)NC(=O)[C@H](CO)NC(=O)[C@H](C)NC(=O)CNC(=O)[C@H](Cc2c[nH]c3ccccc23)NC(=O)[C@H](CCCCN)NC(=O)[C@@H](N)CSSC[C@@H](C(=O)NCC(=O)NCC(=O)N[C@@H](CO)C(=O)N[C@@H](CCCNC(=N)N)C(=O)N[C@@H](Cc2c[nH]c3ccccc23)C(=O)O)NC(=O)[C@H]([C@@H](C)O)NC(=O)[C@H](Cc2ccccc2)NC(=O)[C@H]([C@@H](C)CC)NC(=O)[C@H](C(C)C)NC(=O)[C@H](CCCNC(=N)N)NC(=O)[C@H]([C@@H](C)CC)NC(=O)[C@H](Cc2ccccc2)NC(=O)[C@H](CCC(=O)O)NC(=O)[C@H](CCCNC(=N)N)NC(=O)CNC(=O)[C@@H](NC(=O)[C@H](CC(C)C)NC(=O)[C@H](CCCNC(=N)N)NC(=O)[C@@H](NC(=O)CNC(=O)[C@H](Cc2ccc(O)cc2)NC(=O)[C@@H]2CCCN2C(=O)[C@H](C)NC(=O)[C@H](C)NC(=O)[C@H](CCCNC(=N)N)N[C@H](CO)Cc2c[nH]c3ccccc23)C(C)C)CSSC[C@@H](C(=O)O)NC(=O)[C@H](CC(C)C)NC(=O)[C@H](CO)NC(=O)[C@H](CO)NC1=O`, the EC50 (Relaxin-3 receptor 2) is reported as 282 nM, the Ki (Relaxin-3 receptor 1 [1]) is reported as 331 nM and the EC50 (Relaxin-3 receptor 1 [2]) is reported as 13.2 nM.
For `CC[C@H](C)[C@@H]1NC(=O)[C@H](CCC(=O)O)NC(=O)[C@H](CO)NC(=O)[C@H](CCCCN)NC(=O)[C@H](CO)NC(=O)[C@H](C)NC(=O)CNC(=O)[C@H](Cc2c[nH]c3ccccc23)NC(=O)[C@H](CCCCN)NC(=O)[C@@H](N)CSSC[C@@H](C(=O)NCC(=O)NCC(=O)N[C@@H](CO)C(=O)N[C@@H](CCCNC(=N)N)C(=O)N[C@@H](Cc2c[nH]c3ccccc23)C(=O)O)NC(=O)[C@H]([C@@H](C)O)NC(=O)[C@H](Cc2ccccc2)NC(=O)[C@H]([C@@H](C)CC)NC(=O)[C@H](C(C)C)NC(=O)[C@H](CCCNC(=N)N)NC(=O)[C@H]([C@@H](C)CC)NC(=O)[C@H](Cc2ccccc2)NC(=O)[C@H](CCC(=O)O)NC(=O)[C@H](CCCNC(=N)N)NC(=O)CNC(=O)[C@@H](NC(=O)[C@H](CC(C)C)NC(=O)[C@H](CCCNC(=N)N)NC(=O)[C@@H](NC(=O)CNC(=O)[C@H](Cc2ccc(O)cc2)NC(=O)[C@@H]2CCCN2C(=O)[C@H](C)NC(=O)[C@H](C)NC(=O)[C@H](CCCNC(=N)N)N[C@@H](Cc2c[nH]c3ccccc23)C(=O)OC[C@H](NC(C)=O)C(N)=O)C(C)C)CSSC[C@@H](C(=O)O)NC(=O)[C@H](CC(C)C)NC(=O)[C@H](CO)NC(=O)[C@H](CO)NC1=O`, the EC50 (Relaxin-3 receptor 2) was 7.08 nM, the Ki (Relaxin-3 receptor 1 [1]) was 186 nM and the EC50 (Relaxin-3 receptor 1 [2]) was 4.37 nM.
`CC[C@H](C)[C@@H]1NC(=O)[C@H](CCC(=O)O)NC(=O)[C@H](CO)NC(=O)[C@H](CCCCN)NC(=O)[C@H](CO)NC(=O)[C@H](C)NC(=O)CNC(=O)[C@H](Cc2c[nH]c3ccccc23)NC(=O)[C@H](CCCCN)NC(=O)[C@@H](N)CSSC[C@@H](C(=O)NCC(=O)NCC(=O)N[C@@H](CO)C(=O)N[C@@H](CCCNC(=N)N)C(=O)N[C@@H](Cc2c[nH]c3ccccc23)C(=O)O)NC(=O)[C@H]([C@@H](C)O)NC(=O)[C@H](Cc2ccccc2)NC(=O)[C@H]([C@@H](C)CC)NC(=O)[C@H](C(C)C)NC(=O)[C@H](CCCNC(=N)N)NC(=O)[C@H]([C@@H](C)CC)NC(=O)[C@H](Cc2ccccc2)NC(=O)[C@H](CCC(=O)O)NC(=O)[C@H](CCCNC(=N)N)NC(=O)CNC(=O)[C@@H](NC(=O)[C@H](CC(C)C)NC(=O)[C@H](CCCNC(=N)N)NC(=O)[C@@H](NC(=O)CNC(=O)[C@H](Cc2ccc(O)cc2)NC(=O)[C@@H]2CCCN2C(=O)[C@H](C)NC(=O)[C@H](C)NC(=O)[C@H](CCCNC(=N)N)N[C@@H](Cc2c[nH]c3ccccc23)C(N)=O)C(C)C)CSSC[C@@H](C(=O)O)NC(=O)[C@H](CC(C)C)NC(=O)[C@H](CO)NC(=O)[C@H](CO)NC1=O` showed an EC50 (Relaxin-3 receptor 2) of 14.5 nM, a Ki (Relaxin-3 receptor 1 [1]) of 191 nM and an EC50 (Relaxin-3 receptor 1 [2]) of 15.8 nM.
